Measurements reported in ChEMBL document CHEMBL1142371, “Synthesis and biological evaluation of imidazol-2-one derivatives as potential antitumor agents” (Bioorg Med Chem, 2008).

What was measured:
[1] = tested on: K562; experiment: Cytotoxicity against human K562 cells after 48 hrs by MTT assay; assay type: functional, cell-based; conditions: K562, 48 h
Method in brief: (§1)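 MTT read-out after 48 h drug exposure; MTT then added for a further 4 h at 37 °C, formazan dissolved in DMSO, absorbance at 570 nm. Triplicate wells in three independent experiments; IC50 = concentration giving 50% inhibition of cell viability, values are means of three experiments.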

[2] = Cytotoxicity against multidrug-resistant human K562R cells after 48 hrs by MTT assay; assay type: functional, cell-based; conditions: K-562R; method in brief: as §1
[3] = tested on: HL-60; experiment: Cytotoxicity against human HL60 cells after 48 hrs by MTT assay; assay type: functional, cell-based; conditions: HL-60, 48 h; method in brief: as §1
[4] = tested on: PC-3; experiment: Cytotoxicity against human PC3 cells after 48 hrs by MTT assay; assay type: functional, cell-based; conditions: PC-3, 48 h; method in brief: as §1
[5] = tested on: A549; experiment: Cytotoxicity against human A549 cells after 48 hrs by MTT assay; assay type: functional, cell-based; conditions: A549, 48 h; method in brief: as §1
[6] = tested on: Bel-7402; experiment: Cytotoxicity against human BEL-7402 cells after 48 hrs by MTT assay; assay type: functional, cell-based; conditions: Bel-7402, 48 h; method in brief: as §1
[7] = Cytotoxicity against human ECA109 cells after 48 hrs by MTT assay; assay type: functional, cell-based; conditions: ECa-109, 48 h; method in brief: as §1
[8] = tested on: MCF7; experiment: Cytotoxicity against human MCF7 cells after 48 hrs by MTT assay; assay type: functional, cell-based; conditions: MCF7, 48 h; method in brief: as §1
[9] = tested on: Mus musculus; experiment: Effect on body weight in mouse bearing H22 cells at 5 mg/kg/day, im after 10 days; assay type: functional; conditions: route intramuscular
Method in brief: (§2)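 Female tumor-bearing mice (S-180 or H-22, 2.5 × 10⁶ cells subcutaneously in armpit) dosed im once daily for 10 consecutive days; saline negative control. Initial and end body weights recorded per group.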

[10] = tested on: Mus musculus; experiment: Antitumor activity in mouse xenografted with H22 cells assessed as inhibition of tumor growth at 5 mg/kg/day, im after 10 days; assay type: functional; conditions: 240 h, route intramuscular
Method in brief: (§3)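 S-180 or H-22 cells expanded in mice for 10 days, then 2.5 × 10⁶ viable tumor cells per mouse injected subcutaneously into the armpit of female mice (9 per treated group, 18 negative controls). Compound given im once daily for 10 consecutive days; saline negative control, cyclophosphamide 30.0 mg/kg ip positive control. Tumors excised and weighed on day 10; inhibition rate = (C − T)/C × 100 from mean tumor weights.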

[11] = tested on: Mus musculus; experiment: Effect on body weight in mouse bearing H22 cells at 20 mg/kg/day, im after 10 days; assay type: functional; conditions: route intramuscular; method in brief: as §2
[12] = tested on: K562; experiment: Induction of apoptosis in human K562 cells at 1 uM after 48 hrs by flow cytometry; assay type: functional
Method in brief: (§4)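 K562 cells in exponential growth exposed 48 h to 0–1 µM compound. Cells washed twice in PBS, fixed in 70% ethanol at −20 °C, RNase-treated 1 h at 37 °C, stained with propidium iodide 30 min at 4 °C. DNA content by flow cytometry gives cell-cycle phase distribution and apoptotic fraction.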

[13] = tested on: K562; experiment: Cell cycle arrest in human K562 cells assessed as accumulation at S phase at 0.01 uM after 48 hrs by flow cytometry; assay type: functional; method in brief: as §4
[14] = tested on: Mus musculus; experiment: Antitumor activity in mouse xenografted with H22 cells assessed as inhibition of tumor growth at 20 mg/kg/day, im after 10 days; assay type: functional; conditions: 240 h, route intramuscular; method in brief: as §3
[15] = tested on: CCRF S-180; experiment: Antitumor activity in mouse xenografted with S180 cells assessed as inhibition of tumor growth at 15 mg/kg/day, im after 10 days; assay type: functional; conditions: CCRF S-180, im, 240 h, route intramuscular; method in brief: as §3
[16] = tested on: K562; experiment: Induction of apoptosis in human K562 cells at 0.1 uM after 48 hrs by flow cytometry; assay type: functional; method in brief: as §4
[17] = tested on: Mus musculus; experiment: Effect on body weight in mouse bearing S180 cells at 15 mg/kg/day, im after 10 days; assay type: functional, CCRF S-180; conditions: route intramuscular; method in brief: as §2
[18] = tested on: K562; experiment: Cell cycle arrest in human K562 cells assessed as accumulation at G2/M phase at 0.01 uM after 48 hrs by flow cytometry; assay type: functional; method in brief: as §4
[19] = tested on: H22; experiment: animal or person; conditions: Mus musculus, H22, ip, 240 h, read-out: Inhibition
[20] = tested on: CCRF S-180; experiment: animal or person; conditions: Mus musculus, CCRF S-180, ip, 240 h, read-out: Inhibition

Compound | IC50 [1] [µM] | IC50 [2] [µM] | IC50 [3] [µM] | IC50 [4] [µM] | IC50 [5] [µM] | IC50 [6] [µM] | IC50 [7] [µM] | IC50 [8] [µM] | Activity [9] [g] | inhibition in vivo at 5 mg/kg/day [10] [%] | Activity [11] [g] | Activity [12] [%] | Activity [13] [%] | inhibition in vivo at 20 mg/kg/day [14] [%] | inhibition in vivo at 15 mg/kg/day [15] [%] | Activity [16] [%] | Activity [17] [g] | Activity [18] [%] | inhibition in vivo at 30 mg/kg/day [19] [%] | inhibition in vivo at 30 mg/kg/day [20] [%]
COc1ccc(-c2cn(C(=O)Nc3cc(OC)c(OC)c(OC)c3)c(=O)n2-c2cc(OC)c(OC)c(OC)c2)cc1 | 3.8 | 3.5 | 5.4 | 49.7 | > 50 | > 50 | > 50 | > 50 | – | – | – | – | – | – | – | – | – | – | – | –
COc1cc(-n2c(-c3ccc(F)cc3F)cn(C(C)=O)c2=O)cc(OC)c1OC | > 50 | > 50 | 7.6 | 34.3 | 24.1 | 36.2 | > 50 | 49.3 | – | – | – | – | – | – | – | – | – | – | – | –
COc1cc(-n2c(-c3ccc([N+](=O)[O-])cc3)cn(C(C)=O)c2=O)cc(OC)c1OC | 26.6 | 49.6 | 7.2 | 32.9 | 49.6 | > 50 | > 50 | > 50 | – | – | – | – | – | – | – | – | – | – | – | –
COc1cc(-n2c(-c3ccccc3)cn(C(C)=O)c2=O)cc(OC)c1OC | > 50 | 9.6 | 5.6 | > 50 | > 50 | > 50 | > 50 | > 50 | – | – | – | – | – | – | – | – | – | – | – | –
COc1ccc(-c2cn(C(C)=O)c(=O)n2-c2cc(OC)c(OC)c(OC)c2)cc1OC | 43.4 | > 50 | 12.2 | > 50 | > 50 | > 50 | > 50 | > 50 | – | – | – | – | – | – | – | – | – | – | – | –
COc1ccc(-c2cn(C(C)=O)c(=O)n2-c2cc(OC)c(OC)c(OC)c2)cc1N | 0.5 | 49.3 | 0.4 | 21.4 | 1.1 | 0.6 | > 50 | 43.4 | – | – | – | – | – | – | – | – | – | – | – | –
CC(=O)O[C@@]12CO[C@@H]1C[C@H](O)[C@@]1(C)C(=O)[C@H](O)C3=C(C)[C@@H](OC(=O)[C@H](O)[C@@H](NC(=O)OC(C)(C)C)c4ccccc4)C[C@@](O)([C@@H](OC(=O)c4ccccc4)[C@H]21)C3(C)C [DOCETAXEL] | 8.5 | – | – | 54.8 | 1.7 | – | – | 4 | – | – | – | – | – | – | – | – | – | – | – | –
COc1ccc(-c2c[nH]c(=O)n2-c2cc(OC)c(OC)c(OC)c2)cc1N | 49.2 | > 50 | 10.3 | 49.8 | > 50 | > 50 | > 50 | > 50 | – | – | – | – | – | – | – | – | – | – | – | –
COc1cc(-n2c(-c3ccc(Br)cc3)cn(C(C)=O)c2=O)cc(OC)c1OC | 1 | 0.9 | 0.2 | 3.1 | 1.3 | 1.2 | 3.8 | 10.6 | 26.8 | 29.4 | 27.6 | 78.6 | 54 | 55.5 | 55.3 | 45.6 | 35.1 | 31 | – | –
COc1ccc(-c2c[nH]c(=O)n2-c2cc(OC)c(OC)c(OC)c2)cc1 | – | > 50 | 19.8 | > 50 | > 50 | – | > 50 | – | – | – | – | – | – | – | – | – | – | – | – | –
COc1ccc(-c2cn(C(C)=O)c(=O)n2-c2cc(OC)c(OC)c(OC)c2)cc1 | 0.2 | 9.5 | 5.5 | 19.7 | 17.8 | 9.5 | > 50 | > 50 | – | – | – | – | – | – | – | – | – | – | – | –
COc1ccc(-c2cn(C(=O)Nc3cc(OC)c(OC)c(OC)c3)c(=O)n2-c2cc(OC)c(OC)c(OC)c2)cc1N | 5.8 | 9.4 | 3.1 | 10 | 11.1 | 10.1 | > 50 | > 50 | – | – | – | – | – | – | – | – | – | – | – | –
COc1cc(-n2c(-c3ccc(Cl)cc3)cn(C(C)=O)c2=O)cc(OC)c1OC | > 50 | – | 4.9 | – | > 50 | – | > 50 | – | – | – | – | – | – | – | – | – | – | – | – | –
O=P1(N(CCCl)CCCl)NCCCO1 (centres undefined) [CYCLOPHOSPHAMIDE ANHYDROUS] | – | – | – | – | – | – | – | – | – | – | – | – | – | – | – | – | – | – | 36.2 | 63.5
COc1cc(-n2c(-c3ccc(O)cc3)c[nH]c2=O)cc(OC)c1OC | > 50 | > 50 | 20 | 30.2 | > 50 | > 50 | > 50 | > 50 | – | – | – | – | – | – | – | – | – | – | – | –
COc1ccc(-c2cn(C(C)=O)c(=O)n2-c2cc(OC)c(OC)c(OC)c2)cc1[N+](=O)[O-] | > 50 | > 50 | 5.6 | 30.3 | 40.9 | 35.7 | 30.8 | > 50 | – | – | – | – | – | – | – | – | – | – | – | –
COc1cc(NC(=O)n2cc(-c3ccc(O)cc3)n(-c3cc(OC)c(OC)c(OC)c3)c2=O)cc(OC)c1OC | 10.4 | > 50 | 6.3 | 3 | 2.5 | > 50 | > 50 | > 50 | – | – | – | – | – | – | – | – | – | – | – | –
COc1ccc(-c2c[nH]c(=O)n2-c2cc(OC)c(OC)c(OC)c2)cc1OC | – | > 50 | 38.8 | > 50 | > 50 | – | > 50 | – | – | – | – | – | – | – | – | – | – | – | – | –
COc1ccc(-c2cn(C(=O)Nc3cc(OC)c(OC)c(OC)c3)c(=O)n2-c2cc(OC)c(OC)c(OC)c2)cc1OC | > 50 | > 50 | 6.5 | > 50 | > 50 | > 50 | > 50 | > 50 | – | – | – | – | – | – | – | – | – | – | – | –
COc1ccc(-c2cn(C(=O)Nc3cc(OC)c(OC)c(OC)c3)c(=O)n2-c2cc(OC)c(OC)c(OC)c2)cc1[N+](=O)[O-] | 7.2 | > 50 | 19.7 | > 50 | > 50 | – | > 50 | – | – | – | – | – | – | – | – | – | – | – | – | –
COc1ccc(-c2c[nH]c(=O)n2-c2cc(OC)c(OC)c(OC)c2)cc1[N+](=O)[O-] | – | > 50 | 14.3 | > 50 | > 50 | – | > 50 | – | – | – | – | – | – | – | – | – | – | – | – | –
COc1ccc(-c2cn(C(=O)Nc3cc(OC)c(OC)c(OC)c3)c(=O)n2-c2cc(OC)c(OC)c(OC)c2)cc1O | > 50 | > 50 | 15.4 | > 50 | > 50 | – | > 50 | – | – | – | – | – | – | – | – | – | – | – | – | –
